Laboratory results taken from ChEMBL document CHEMBL1144265, “Syntheses of 2,4,6-trisubstituted triazines as antimalarial agents” (Bioorg Med Chem Lett, 2005).
≈ marks a conversion by molar mass, not a printed value.

Key:
Plasmodium falciparum = experiment: In vitro minimum inhibiting concentration for schizont maturation from ring stage parasite over 40 hrs; assay type: functional
Summary of the method: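 P. falciparum NF-54 kept in RPMI-1640 with 25 mM HEPES and 1% D-glucose. Rieckmann microassay: compound at […] in duplicate wells with parasitized cells, 37 °C in a candle jar for 36–40 h. Giemsa-stained smears were read by microscopy for ring-to-trophozoite/schizont maturation. MIC taken as the concentration that blocks complete maturation to schizonts.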

[1] = In vitro PKa value was determined; assay type: physicochemical
[2] = Partition coefficient (logP); assay type: physicochemical; conditions: octanol/water

MIC (Plasmodium falciparum) [µg/mL] | pKa [1] | logP [2] | SMILES
10 (≈ 23 µM) | 3.13 | 1.94 | O=[N+]([O-])c1ccc(Nc2nc(Nc3cccc(F)c3)nc(Nc3cccc(F)c3)n2)cc1
10 (≈ 20.8 µM) | 2.94 | 1.64 | O=[N+]([O-])c1ccc(Nc2nc(N3CCc4cccnc4C3)nc(N3CCc4cccnc4C3)n2)cc1
2 (≈ 4.55 µM) | 2.64 | 0.372 | O=[N+]([O-])c1ccc(Nc2nc(NC3CCCCCC3)nc(NC3CCCCCC3)n2)cc1
50 (≈ 130 µM) | 3.95 | 2.54 | O=[N+]([O-])c1ccc(Nc2nc(N3CCCCC3)nc(N3CCCCC3)n2)cc1
10 (≈ 18.6 µM) | 2.86 | 1.64 | O=[N+]([O-])c1ccc(Nc2nc(N3CCN(c4ccccc4)CC3)nc(N3CCN(c4ccccc4)CC3)n2)cc1
50 (≈ 139 µM) | 3.68 | 2.84 | CC(C)(C)Nc1nc(Nc2ccc([N+](=O)[O-])cc2)nc(NC(C)(C)C)n1
1 (≈ 2.16 µM) | 1.96 | 0.345 | O=[N+]([O-])c1ccc(Nc2nc(NCCCn3ccnc3)nc(NCCCn3ccnc3)n2)cc1
50 (≈ 141 µM) | 3.62 | 2.46 | O=[N+]([O-])c1ccc(Nc2nc(N3CCCC3)nc(N3CCCC3)n2)cc1
64 (≈ 254 µM) | 3.82 | 2.94 | CC1(C)N=C(N)N=C(N)N1c1ccc(Cl)cc1 [CYCLOGUANIL]
1 (≈ 2.42 µM) | 1.88 | 0.228 | CN1CCN(c2nc(Nc3ccc([N+](=O)[O-])cc3)nc(N3CCN(C)CC3)n2)CC1
2 (≈ 3.54 µM) | 2.12 | 0.92 | O=[N+]([O-])c1ccc(Nc2nc(N3CCN(Cc4ccccc4)CC3)nc(N3CCN(Cc4ccccc4)CC3)n2)cc1
1 (≈ 2.43 µM) | 2.58 | 0.356 | O=[N+]([O-])c1ccc(Nc2nc(NC3CCCCC3)nc(NC3CCCCC3)n2)cc1
10 (≈ 27.8 µM) | 3.05 | 2.06 | CCN(CC)c1nc(Nc2ccc([N+](=O)[O-])cc2)nc(N(CC)CC)n1
10 (≈ 25.8 µM) | 2.98 | -0.06 | O=[N+]([O-])c1ccc(Nc2nc(N3CCOCC3)nc(N3CCOCC3)n2)cc1
50 (≈ 149 µM) | 2.86 | -0.56 | O=[N+]([O-])c1ccc(Nc2nc(NCCO)nc(NCCO)n2)cc1
2 (≈ 5.56 µM) | 2.32 | 0.396 | CCCCNc1nc(NCCCC)nc(Nc2ccc([N+](=O)[O-])cc2)n1
10 (≈ 23.4 µM) | 2.88 | 1.68 | O=[N+]([O-])c1ccc(Nc2nc(NCc3ccccc3)nc(NCc3ccccc3)n2)cc1
